# ChEMBL document CHEMBL1212700, “Small-molecule aggregates inhibit amyloid polymerization” (Nat Chem Biol, 2008)
# The source made the active and inactive calls. The calls are words filed in the database; no cut-off is given here.
# Columns and labels:
# [1] = Inhibition of Beta-lactamase at 35 uM by nitrocefin hydrolysis assay
# [2] = Inhibition of Beta-lactamase at 35 uM in presence of 0.01% Triton X-100 by nitrocefin hydrolysis assay
# [3] = Inhibition of Beta-lactamase at 30 uM by nitrocefin hydrolysis assay
# [4] = Inhibition of Beta-lactamase at 30 uM in presence of 0.01% Triton X-100 by nitrocefin hydrolysis assay
# [5] = target: T1, Eukaryotic peptide chain release factor GTP-binding subunit (Saccharomyces cerevisiae) (UniProt P05453); conditions: at 50 µM
# T1 sequence (whole entry): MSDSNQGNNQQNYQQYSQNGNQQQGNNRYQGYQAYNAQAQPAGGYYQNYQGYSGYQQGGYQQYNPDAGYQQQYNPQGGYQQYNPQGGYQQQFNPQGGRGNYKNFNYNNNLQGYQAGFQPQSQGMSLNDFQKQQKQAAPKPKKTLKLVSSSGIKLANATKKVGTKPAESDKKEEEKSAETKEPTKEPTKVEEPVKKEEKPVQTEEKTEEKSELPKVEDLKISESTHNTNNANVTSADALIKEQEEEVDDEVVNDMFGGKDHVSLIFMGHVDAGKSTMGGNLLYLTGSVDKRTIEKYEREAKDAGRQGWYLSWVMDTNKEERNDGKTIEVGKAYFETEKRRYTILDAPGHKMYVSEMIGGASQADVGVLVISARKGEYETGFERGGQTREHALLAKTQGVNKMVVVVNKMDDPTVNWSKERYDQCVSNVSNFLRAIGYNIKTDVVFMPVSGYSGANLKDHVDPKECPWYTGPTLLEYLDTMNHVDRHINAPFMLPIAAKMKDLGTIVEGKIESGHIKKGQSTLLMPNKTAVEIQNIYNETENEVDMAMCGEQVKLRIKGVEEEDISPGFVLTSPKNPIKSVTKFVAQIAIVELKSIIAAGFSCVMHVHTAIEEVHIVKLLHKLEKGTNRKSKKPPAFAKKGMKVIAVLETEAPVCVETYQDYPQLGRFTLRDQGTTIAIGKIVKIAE
# [6] = target: T1, Eukaryotic peptide chain release factor GTP-binding subunit (Saccharomyces cerevisiae); experiment: Inhibition of yeast prion protein Sup35 infection of PSI yeast spheroplast cells at 200 uM
# Outline: (§1)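 Yeast made infection-competent by enzymatic digestion of the cell wall, then exposed to Sup35 prion with compound; infectivity scored. EC50 derived from a 40–200 μM concentration series.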
# [7] = target: T1, Eukaryotic peptide chain release factor GTP-binding subunit (Saccharomyces cerevisiae); conditions: at 50 µM; remark: listed apart in the source
# Mus musculus [8] = species on record: Mus musculus; conditions: at 50 µM
# [9] = target: T1, Eukaryotic peptide chain release factor GTP-binding subunit (Saccharomyces cerevisiae); experiment: Inhibition of yeast prion protein Sup35 infection of PSI yeast spheroplast cells at 100 uM; outline: as §1
# [10] = target: T1, Eukaryotic peptide chain release factor GTP-binding subunit (Saccharomyces cerevisiae); experiment: Inhibition of polyhistidine tagged yeast prion protein Sup35 expressed in Escherichia coli BL21 (DE3) assessed as inhibition of amyloid polymerization preincubation of seed fibers and compound for 5 mins at 100 uM by thioflavin T fluorescence assay relative to untreated control
# [11] = target: T1, Eukaryotic peptide chain release factor GTP-binding subunit (Saccharomyces cerevisiae); experiment: Inhibition of polyhistidine tagged yeast prion protein Sup35 expressed in Escherichia coli BL21 (DE3) assessed as inhibition of amyloid polymerization at 100 uM by thioflavin T fluorescence assay relative to untreated control
# Outline: (§2)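 Sup35 fibrillization followed by thioflavin T fluorescence in seeded and unseeded polymerization reactions. For BSA lines, BSA added from a 20 mg ml−1 solution to a final 5 mg ml−1. Inhibition is relative to untreated reactions.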
# [12] = Inhibition of Beta-lactamase at 25 uM in presence of 0.01% Triton X-100 by nitrocefin hydrolysis assay
# [13] = Inhibition of Beta-lactamase at 25 uM by nitrocefin hydrolysis assay
# [14] = target: T2, Eukaryotic peptide chain release factor GTP-binding subunit (Saccharomyces cerevisiae, UniProt P05453); experiment: Inhibition of polyhistidine tagged yeast prion protein Sup35 expressed in Escherichia coli BL21 (DE3) assessed as inhibition of amyloid polymerization by thioflavin T fluorescence assay relative to untreated control; outline: as §2
# T2 sequence (P05453 whole entry): T1 sequence (whole entry)
# [15] = target: T1, Eukaryotic peptide chain release factor GTP-binding subunit (Saccharomyces cerevisiae); experiment: Inhibition of polyhistidine tagged yeast prion protein Sup35 expressed in Escherichia coli BL21 (DE3) assessed as inhibition of amyloid polymerization at 30 uM in presence of 5 mg/ml BSA by thioflavin T fluorescence assay relative to untreated control; outline: as §2
# [16] = target: T1, Eukaryotic peptide chain release factor GTP-binding subunit (Saccharomyces cerevisiae); experiment: Inhibition of polyhistidine tagged yeast prion protein Sup35 expressed in Escherichia coli BL21 (DE3) assessed as inhibition of fiber formation at 100 uM by transmission electron microscopy
# Outline: (§3)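 Transmission electron microscopy of recMoPrP (50 μM compound) or Sup35 (100 μM compound) polymerized in the presence of compound, scored for fibre formation.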
# [17] = target: T1, Eukaryotic peptide chain release factor GTP-binding subunit (Saccharomyces cerevisiae); experiment: Inhibition of polyhistidine tagged yeast prion protein Sup35 expressed in Escherichia coli BL21 (DE3) assessed as coating of prion protein with […] particles at 100 uM by transmission electron microscopy
# Outline: (§4)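 Preformed fibres (recMoPrP at 50 μM compound, Sup35 at 100 μM compound) were mixed with compound, then examined by transmission electron microscopy for colloidal particles coating the fibres.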
# [18] = Inhibition of dynamic light scattering at 20 uM by thioflavin T fluorescence assay relative to untreated control; type: physicochemical
# Outline: (§5)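 Sup35 polymerization followed by dynamic light scattering rather than ThT fluorescence, as a control for spectroscopic interference; percent inhibition of the DLS signal.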
# [19] = Inhibition of dynamic light scattering at 2 uM by thioflavin T fluorescence assay relative to untreated control; type: physicochemical; outline: as §5
# [20] = target: T1, Eukaryotic peptide chain release factor GTP-binding subunit (Saccharomyces cerevisiae); experiment: Inhibition of polyhistidine tagged yeast prion protein Sup35 expressed in Escherichia coli BL21 (DE3) assessed as inhibition of amyloid polymerization at 30 uM by thioflavin T fluorescence assay relative to untreated control; outline: as §2
# [21] = Inhibition of Beta-lactamase at 50 uM in presence of 0.01% Triton X-100 by nitrocefin hydrolysis assay
# Mus musculus [22] = species on record: Mus musculus; experiment: Inhibition of mouse prion protein (89-230) assessed as inhibition of amyloid polymerization at 25 uM by thioflavin T fluorescence assay relative to untreated control
# Outline: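 Mouse prion protein (recMoPrP) fibrillization monitored by thioflavin T fluorescence; reactions contained 3 M urea.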
# [23] = Inhibition of Beta-lactamase at 50 uM by nitrocefin hydrolysis assay
# [24] = target: T1, Eukaryotic peptide chain release factor GTP-binding subunit (Saccharomyces cerevisiae); experiment: Inhibition of polyhistidine tagged yeast prion protein Sup35 expressed in Escherichia coli BL21 (DE3) assessed as inhibition of amyloid polymerization at 5 uM in presence of 5 mg/ml BSA by thioflavin T fluorescence assay relative to untreated control; outline: as §2
# [25] = Inhibition of Beta-lactamase at 4 uM in presence of 0.01% Triton X-100 by nitrocefin hydrolysis assay
# [26] = target: T1, Eukaryotic peptide chain release factor GTP-binding subunit (Saccharomyces cerevisiae); experiment: Inhibition of polyhistidine tagged yeast prion protein Sup35 expressed in Escherichia coli BL21 (DE3) assessed as inhibition of amyloid polymerization at 5 uM by thioflavin T fluorescence assay relative to untreated control; outline: as §2
# [27] = Inhibition of Beta-lactamase at 4 uM by nitrocefin hydrolysis assay
# Mus musculus [28] = species on record: Mus musculus; experiment: Inhibition of mouse prion protein (89-230) assessed as assessed as inhibition of fiber formation at 50 uM by transmission electron microscopy; outline: as §3
# Mus musculus [29] = species on record: Mus musculus; experiment: Inhibition of mouse prion protein (89-230) assessed as assessed as coating of prion protein with […] particles at 50 uM by transmission electron microscopy; outline: as §4
# [30] = target: T1, Eukaryotic peptide chain release factor GTP-binding subunit (Saccharomyces cerevisiae); experiment: Inhibition of polyhistidine tagged yeast prion protein Sup35 expressed in Escherichia coli BL21 (DE3) assessed as inhibition of amyloid polymerization at 10 uM by thioflavin T fluorescence assay relative to untreated control; outline: as §2
# [31] = target: T1, Eukaryotic peptide chain release factor GTP-binding subunit (Saccharomyces cerevisiae); experiment: Inhibition of polyhistidine tagged yeast prion protein Sup35 expressed in Escherichia coli BL21 (DE3) assessed as inhibition of amyloid polymerization at 10 uM in presence of 5 mg/ml BSA by thioflavin T fluorescence assay relative to untreated control; outline: as §2
# Saccharomyces cerevisiae = experiment: Toxicity in PSI yeast spheroplast cells infected with yeast prion protein Sup35; type: organism-based
# [32] = target: T1, Eukaryotic peptide chain release factor GTP-binding subunit (Saccharomyces cerevisiae); experiment: Inhibition of polyhistidine tagged yeast prion protein Sup35 expressed in Escherichia coli BL21 (DE3) assessed as inhibition of amyloid polymerization at 50 uM in presence of 0.5% seed fibres by thioflavin T fluorescence assay relative to untreated control
# Outline: (§6)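 Seeded Sup35 polymerization read by thioflavin T fluorescence, with seed at 0.5%, 1% or 5% and compound at fixed 50 μM. Preincubation line: 5-min preincubation before polymerization.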
# [33] = target: T1, Eukaryotic peptide chain release factor GTP-binding subunit (Saccharomyces cerevisiae); experiment: Inhibition of polyhistidine tagged yeast prion protein Sup35 expressed in Escherichia coli BL21 (DE3) assessed as inhibition of amyloid polymerization at 50 uM in presence of 1% seed fibres by thioflavin T fluorescence assay relative to untreated control; outline: as §6
# [34] = target: T1, Eukaryotic peptide chain release factor GTP-binding subunit (Saccharomyces cerevisiae); experiment: Inhibition of polyhistidine tagged yeast prion protein Sup35 expressed in Escherichia coli BL21 (DE3) assessed as inhibition of amyloid polymerization at 50 uM in presence of 5% seed fibres by thioflavin T fluorescence assay relative to untreated control; outline: as §6
# [35] = Inhibition of dynamic light scattering at 25 uM by thioflavin T fluorescence assay relative to untreated control; type: physicochemical
# Outline: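 Sup35 fibrillization was tracked by dynamic light scattering, which served as a check against spectroscopic interference in the thioflavin T fluorescence read-out. Inhibition was scored against the reaction without compound.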
compound,measurement,setting,value
Cc1cc(/N=N/c2ccc(-c3ccc(/N=N/c4cc(C)c(O)c(C(=O)O)c4)cc3)cc2)c(C(=O)O)cc1O,inhibition,[1],50%
same,inhibition,[2],0%
O=c1cc(-c2ccccc2)oc2cc(O)c(O)c(O)c12,inhibition,[3],51.8%
same,inhibition,[4],0%
same,inhibition,[5],17.6%
same,inhibition,[6],Active
same,inhibition,[7],95.4%
same,inhibition,Mus musculus [8],34.3%
COC(=O)C1=C(C)NC(C)=C(C(=O)OCCN(C)Cc2ccccc2)C1c1cccc([N+](=O)[O-])c1 (stereo not given),inhibition,[5],0%
same,inhibition,[6],Active
same,inhibition,[7],61.5%
same,inhibition,[9],50%
same,inhibition,[10],88%
same,inhibition,[11],55%
same,inhibition,Mus musculus [8],22.7%
Clc1ccc(CSC(Cn2ccnc2)c2ccc(Cl)cc2Cl)cc1 (stereo not given),inhibition,[5],10.1%
same,inhibition,[7],75.5%
same,inhibition,Mus musculus [8],100%
Oc1c(I)cc(Cl)c2cccnc12,inhibition,[12],6.4%
same,inhibition,[5],0%
same,inhibition,[13],51.6%
same,inhibition,[7],54.7%
same,inhibition,Mus musculus [8],0%
O=C1C(I)=CC(=C(c2ccccc2C(=O)O)C2C=C(I)C(=O)C(I)=C2)C=C1I [TERAIODOPHENOLPHATHALIN],IC50,[14],2500 nM
same,inhibition,[15],6.8%
same,inhibition,[16],Active
same,inhibition,[17],Active
same,inhibition,[6],Active
same,inhibition (INH),[18],99%
same,inhibition (INH),[19],30%
same,inhibition,[20],99.3%
same,inhibition,Mus musculus [8],0%
O=C1NC(=O)c2cc(Nc3ccccc3)c(Nc3ccccc3)cc21,inhibition,[5],44.7%
same,inhibition,[21],0.7%
same,inhibition,[6],Active
same,inhibition,Mus musculus [22],73.6%
same,inhibition,[7],87.1%
same,inhibition,[23],97%
Nc1c(/N=N/c2ccc(-c3ccc(/N=N/c4cc(S(=O)(=O)O)c5ccccc5c4N)cc3)cc2)cc(S(=O)(=O)O)c2ccccc12,inhibition,[24],100%
same,inhibition,[25],20%
same,inhibition,[26],100%
same,inhibition,[27],92%
same,inhibition,Mus musculus [8],100%
CCN(CC)CC(=O)Nc1c(C)cccc1C,inhibition,[5],0%
same,inhibition,[6],Active
same,inhibition,Mus musculus [22],0%
same,inhibition,[7],1.1%
OC(Cn1cncn1)(Cn1cncn1)c1ccc(F)cc1F,inhibition,[5],9%
same,inhibition,[7],0%
same,inhibition,Mus musculus [8],5.9%
CC(=O)c1c(O)c(C)c(O)c(Cc2c(O)c3c(c(C(=O)/C=C/c4ccccc4)c2O)OC(C)(C)C=C3)c1O,inhibition,[15],40.5%
same,inhibition,Mus musculus [28],Active
same,inhibition,[6],Active
same,inhibition,Mus musculus [29],Active
same,inhibition,Mus musculus [22],71.1%
same,inhibition,[20],99.4%
Oc1ccc(/N=N/c2ccc(Br)cc2)cc1,inhibition,[30],36.4%
same,inhibition,[31],2.1%
same,inhibition,Mus musculus [22],100%
same,Activity,Saccharomyces cerevisiae,Toxic
Clc1ccccc1C(c1ccccc1)(c1ccccc1)n1ccnc1 [CLOTRIMAZOLE],inhibition,[32],99%
same,inhibition,[33],95%
same,inhibition,[5],5.6%
same,inhibition,[34],30%
same,inhibition (INH),[35],98%
same,inhibition,Mus musculus [22],21.5%
same,inhibition,[7],62.7%
same,inhibition,[10],94%
same,inhibition,[11],79%
same,Activity,Saccharomyces cerevisiae,Toxic
